These results are taken from paper PMC3055939 (Chemical biology & drug design, 2011).

The term IC50 denotes the midpoint of a concentration-inhibition curve.

For series [1] the following is noted: cited from earlier work.
In the next series the target is purified PSMA (GCP2) (Homo sapiens, UniProt Q04609). Briefly: IC50 determinations for PSMA inhibition. The series is classed as biochemical. The gist of the method:
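Purified PSMA (working stock 50 μg/mL) was diluted in 50 mM Tris, pH 7.4, 1% Triton X-100 to give 15–20% substrate conversion without inhibitor. […] Reactions were quenched with 2% TFA in methanol, buffered with K2HPO4, and centrifuged. Product was quantified by HPLC, and IC50 was calculated.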

Chain of purified PSMA (GCP2) (Q04609 whole entry): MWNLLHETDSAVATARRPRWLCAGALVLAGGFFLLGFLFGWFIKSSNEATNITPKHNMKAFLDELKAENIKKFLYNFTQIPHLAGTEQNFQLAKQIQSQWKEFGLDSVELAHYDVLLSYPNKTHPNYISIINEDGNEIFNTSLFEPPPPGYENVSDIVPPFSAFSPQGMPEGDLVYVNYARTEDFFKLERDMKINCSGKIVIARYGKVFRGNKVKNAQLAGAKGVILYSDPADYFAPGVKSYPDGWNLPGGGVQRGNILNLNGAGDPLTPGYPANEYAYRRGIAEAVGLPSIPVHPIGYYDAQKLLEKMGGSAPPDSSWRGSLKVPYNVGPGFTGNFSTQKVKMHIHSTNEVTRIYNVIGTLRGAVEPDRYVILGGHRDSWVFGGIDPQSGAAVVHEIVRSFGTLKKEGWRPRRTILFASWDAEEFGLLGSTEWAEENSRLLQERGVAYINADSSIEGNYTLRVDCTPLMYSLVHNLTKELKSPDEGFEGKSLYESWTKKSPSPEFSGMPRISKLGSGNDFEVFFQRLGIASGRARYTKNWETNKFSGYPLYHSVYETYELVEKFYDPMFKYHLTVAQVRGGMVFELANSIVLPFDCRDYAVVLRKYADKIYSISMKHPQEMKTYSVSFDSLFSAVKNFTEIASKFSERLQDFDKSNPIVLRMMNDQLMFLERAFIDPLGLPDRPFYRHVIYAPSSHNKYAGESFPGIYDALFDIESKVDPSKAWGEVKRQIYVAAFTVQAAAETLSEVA

Turning to `O=C(O)CCC(CP(=O)(O)O)C(=O)O` (centres unmarked) [2-PMPA], the oral bioavailability result in series [1] is listed as “poor oral bioavailability”.
In the case of `C=CS(=O)(=O)NC(CCC(=O)O)C(=O)O` (centres unmarked) [2e, 2-Ethenesulfonylamino-pentanedioic acid], the IC50 against purified PSMA (GCP2) is > 100 µM.
